# From ChEMBL document CHEMBL1212920, “Discovery of 6-(aminomethyl)-5-(2,4-dichlorophenyl)-7-methylimidazo[1,2-a]pyrimidine-2-carboxamides as potent, selective dipeptidyl peptidase-4 (DPP4) inhibitors” (J Med Chem, 2010)
# Key:
# [1] = Membrane permeability by PAMPA assay; assay type: ADME; conditions: read-out: permeability
# [2] = Cmax in ob/ob mouse at 3 mg/kg, po after 1 hr; assay type: ADME, organism-based; set-up: dose 3 mg/kg, route oral; conditions: in vivo
# [3] = Permeability across human Caco-2 cells; assay type: ADME, cell-based; conditions: read-out: permeability
# [4] = molecular target: Dipeptidyl peptidase 9 (Homo sapiens, UniProt Q86TI2); test: Inhibition of human DPP9
# Chain of Dipeptidyl peptidase 9 (Q86TI2 whole entry): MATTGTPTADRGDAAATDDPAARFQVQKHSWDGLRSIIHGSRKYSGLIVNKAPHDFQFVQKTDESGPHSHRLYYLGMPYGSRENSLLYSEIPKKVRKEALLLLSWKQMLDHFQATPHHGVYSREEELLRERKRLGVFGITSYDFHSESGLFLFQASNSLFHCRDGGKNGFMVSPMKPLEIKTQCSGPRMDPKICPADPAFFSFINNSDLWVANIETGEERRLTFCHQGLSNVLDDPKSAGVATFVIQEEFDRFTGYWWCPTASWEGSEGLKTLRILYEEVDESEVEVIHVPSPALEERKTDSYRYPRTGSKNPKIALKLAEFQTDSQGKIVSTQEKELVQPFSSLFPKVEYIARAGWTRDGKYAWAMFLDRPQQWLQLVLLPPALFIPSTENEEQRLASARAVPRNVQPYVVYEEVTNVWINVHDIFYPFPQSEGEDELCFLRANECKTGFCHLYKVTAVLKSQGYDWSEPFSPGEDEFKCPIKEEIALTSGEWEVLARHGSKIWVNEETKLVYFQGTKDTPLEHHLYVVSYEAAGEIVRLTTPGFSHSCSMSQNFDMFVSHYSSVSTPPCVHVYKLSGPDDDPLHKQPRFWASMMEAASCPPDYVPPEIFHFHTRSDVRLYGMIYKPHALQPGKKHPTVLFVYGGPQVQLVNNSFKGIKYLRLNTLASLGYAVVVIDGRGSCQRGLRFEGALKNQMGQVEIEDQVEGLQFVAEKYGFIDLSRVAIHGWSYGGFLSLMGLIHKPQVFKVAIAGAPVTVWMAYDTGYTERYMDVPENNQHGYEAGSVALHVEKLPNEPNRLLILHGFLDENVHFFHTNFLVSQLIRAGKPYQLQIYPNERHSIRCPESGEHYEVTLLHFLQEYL
# [5] = molecular target: Dipeptidyl peptidase 8 (Homo sapiens, UniProt Q6V1X1); test: Inhibition of human DPP8
# Chain of Dipeptidyl peptidase 8 (Q6V1X1 whole entry): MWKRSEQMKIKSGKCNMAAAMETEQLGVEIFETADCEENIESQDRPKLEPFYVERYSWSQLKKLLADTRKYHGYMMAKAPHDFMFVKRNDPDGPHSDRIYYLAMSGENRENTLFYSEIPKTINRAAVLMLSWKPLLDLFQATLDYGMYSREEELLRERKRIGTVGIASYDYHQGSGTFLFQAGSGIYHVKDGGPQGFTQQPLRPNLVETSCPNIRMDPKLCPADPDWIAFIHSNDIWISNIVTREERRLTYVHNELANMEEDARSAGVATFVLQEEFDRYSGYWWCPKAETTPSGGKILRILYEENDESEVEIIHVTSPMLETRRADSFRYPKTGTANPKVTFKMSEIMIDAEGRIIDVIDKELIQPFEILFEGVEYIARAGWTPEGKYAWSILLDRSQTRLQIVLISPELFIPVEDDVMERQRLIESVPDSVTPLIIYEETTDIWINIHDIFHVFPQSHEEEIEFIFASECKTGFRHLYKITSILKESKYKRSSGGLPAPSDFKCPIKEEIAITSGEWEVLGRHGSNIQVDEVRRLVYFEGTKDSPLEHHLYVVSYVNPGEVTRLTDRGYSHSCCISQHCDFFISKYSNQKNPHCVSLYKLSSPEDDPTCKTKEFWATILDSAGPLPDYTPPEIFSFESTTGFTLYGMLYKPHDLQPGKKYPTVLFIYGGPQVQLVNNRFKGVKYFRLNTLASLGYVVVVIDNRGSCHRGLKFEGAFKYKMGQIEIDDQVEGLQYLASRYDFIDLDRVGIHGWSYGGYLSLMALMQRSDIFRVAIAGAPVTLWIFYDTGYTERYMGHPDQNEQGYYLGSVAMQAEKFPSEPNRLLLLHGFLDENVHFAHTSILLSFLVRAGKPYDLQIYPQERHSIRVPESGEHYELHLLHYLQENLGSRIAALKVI
# [6] = Clearance in iv dosed rat; assay type: ADME, organism-based; conditions: in vivo
# How it was run: (§1)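 Rat pharmacokinetics after a 5 μmol/kg intraarterial dose and a 2 μmol/kg oral dose, with water as vehicle. Urine collected over 24 h and the fraction of dose excreted as unchanged parent measured. Terminal half-life estimated after intraarterial dosing.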
# [7] = tested on: Mus musculus; test: Antidiabetic activity in ob/ob mouse assessed as increase in insulin level at 3 umol/kg, po administered 1 hr prior to glucose challenge by oral glucose tolerance test; assay type: functional
# How it was run: (§2)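 Male ob/ob mice, 13-14 weeks old, fed a 10% fat diet, fasted overnight. Given vehicle (water) or inhibitor orally at -60 min, then oral glucose 2 g/kg at 0 min. Tail bleeds into EDTA tubes at -60, 0, 15, 30, 60, 90 and 120 min. Plasma glucose read by glucometer, insulin by mouse ELISA. Mean of 12-24 mice/group; one-way ANOVA with Dunnett's test.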
# [8] = Half life in rat at 5 umol/kg, intra arterial and 2 umol/kg, po; assay type: ADME, organism-based; conditions: in vivo; how it was run: as §1
# [9] = tested on: Rattus norvegicus; test: Volume of distribution at steady state in rat at 5 umol/kg, intra arterial and 2 umol/kg, po; assay type: ADME, organism-based; conditions: in vivo; how it was run: as §1
# [10] = Oral bioavailability in rat at 2 umol/kg, po; assay type: ADME, organism-based; conditions: in vivo; how it was run: as §1
# [11] = tested on: Mus musculus; test: In vivo inhibition of DPP4 activity in ob/ob mouse plasma at 1 umol/kg, po; assay type: functional
# [12] = tested on: Mus musculus; test: Antidiabetic activity in ob/ob mouse assessed as reduction in blood glucose level at 3 umol/kg, po administered 1 hr prior to glucose challenge by oral glucose tolerance test; assay type: functional; set-up: scale not given: the % may be the effect or the level left; how it was run: as §2
# [13] = tested on: Mus musculus; test: Antidiabetic activity in ob/ob mouse assessed as reduction in blood glucose level at 1 umol/kg, po administered 1 hr prior to glucose challenge by oral glucose tolerance test; assay type: functional; set-up: scale not given: the % may be the effect or the level left; how it was run: as §2
# [14] = Drug excretion in rat urine at 5 umol/kg, intra arterial and 2 umol/kg, po; assay type: ADME, organism-based; conditions: read-out: Activity; how it was run: as §1
# [15] = tested on: Mus musculus; test: In vivo inhibition of DPP4 activity in ob/ob mouse plasma at 3 umol/kg, po; assay type: functional
# [16] = molecular target: hERG (KCNH2) (Homo sapiens, UniProt Q12809); test: Inhibition of human ERG at 10 uM
# Chain of hERG (KCNH2) (Q12809 whole entry): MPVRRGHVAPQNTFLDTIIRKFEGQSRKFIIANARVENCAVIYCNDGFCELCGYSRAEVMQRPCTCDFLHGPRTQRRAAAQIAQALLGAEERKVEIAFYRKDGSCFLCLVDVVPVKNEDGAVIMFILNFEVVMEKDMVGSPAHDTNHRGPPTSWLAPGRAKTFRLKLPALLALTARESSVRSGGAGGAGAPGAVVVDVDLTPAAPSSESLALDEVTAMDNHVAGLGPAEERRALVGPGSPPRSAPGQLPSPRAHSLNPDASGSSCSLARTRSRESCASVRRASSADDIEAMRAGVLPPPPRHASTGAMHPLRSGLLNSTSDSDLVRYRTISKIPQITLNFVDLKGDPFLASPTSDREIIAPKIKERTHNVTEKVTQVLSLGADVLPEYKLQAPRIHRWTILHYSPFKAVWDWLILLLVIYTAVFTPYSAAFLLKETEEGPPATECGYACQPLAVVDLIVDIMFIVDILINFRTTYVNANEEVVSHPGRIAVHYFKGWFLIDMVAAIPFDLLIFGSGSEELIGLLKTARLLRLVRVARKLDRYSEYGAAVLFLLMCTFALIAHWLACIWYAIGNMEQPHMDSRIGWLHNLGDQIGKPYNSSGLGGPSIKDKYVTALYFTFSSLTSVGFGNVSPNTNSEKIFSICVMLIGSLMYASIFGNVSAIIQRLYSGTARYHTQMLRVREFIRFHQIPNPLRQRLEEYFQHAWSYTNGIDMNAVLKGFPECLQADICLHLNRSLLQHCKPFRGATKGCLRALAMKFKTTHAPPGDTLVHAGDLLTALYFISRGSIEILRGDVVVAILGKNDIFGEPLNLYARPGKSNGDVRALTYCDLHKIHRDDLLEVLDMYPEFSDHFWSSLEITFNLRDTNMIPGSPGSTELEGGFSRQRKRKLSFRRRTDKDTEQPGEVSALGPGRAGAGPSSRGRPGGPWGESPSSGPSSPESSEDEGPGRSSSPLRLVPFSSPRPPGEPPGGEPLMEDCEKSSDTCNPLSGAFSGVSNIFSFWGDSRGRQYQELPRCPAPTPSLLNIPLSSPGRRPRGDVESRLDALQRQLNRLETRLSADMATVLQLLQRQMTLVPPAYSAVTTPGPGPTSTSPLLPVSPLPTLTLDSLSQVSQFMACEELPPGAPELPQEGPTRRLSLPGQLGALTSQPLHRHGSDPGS
# [17] = tested on: Mus musculus; test: Antidiabetic activity in ob/ob mouse assessed as increase in insulin level at 1 umol/kg, po administered 1 hr prior to glucose challenge by oral glucose tolerance test; assay type: functional; how it was run: as §2
# [18] = tested on: Canis familiaris; test: Volume of distribution at steady state in dog at 5 umol/kg, intra arterial and 2 umol/kg, po; assay type: ADME, organism-based, Canis lupus familiaris; conditions: in vivo
# [19] = Cmax in rat at 5 umol/kg, intra arterial and 2 umol/kg, po after 0.6 hrs; assay type: ADME, organism-based; set-up: dose 5 umol/kg, route oral; conditions: in vivo; how it was run: as §1
# [20] = Drug excretion in dog urine at 5 umol/kg, intra arterial and 2 umol/kg, po; assay type: ADME, organism-based, Canis lupus familiaris; conditions: read-out: Activity
# [21] = AUC (0 to infinity) in rat at 5 umol/kg, intra arterial and 2 umol/kg, po; assay type: ADME, organism-based; set-up: dose 5 umol/kg, route oral, time infinity; conditions: plasma; how it was run: as §1
# [22] = Half life in dog at 5 umol/kg, intra arterial and 2 umol/kg, po; assay type: ADME, organism-based, Canis lupus familiaris; conditions: in vivo
# [23] = Oral bioavailability in dog at 2 umol/kg, po; assay type: ADME, organism-based, Canis lupus familiaris; conditions: in vivo
# [24] = Clearance in iv dosed dog; assay type: ADME, organism-based, Canis lupus familiaris; conditions: in vivo
structure (smiles),measurement,setting,value
Cc1nc2nc(C(=O)N3CCCC3)cn2c(-c2ccc(Cl)cc2Cl)c1CN,Papp,[1],51.8 ×10⁻⁶ cm/s
Cc1nc2nc(C(=O)N3CC[C@H](NS(C)(=O)=O)C3)cn2c(-c2ccc(Cl)cc2Cl)c1CN,Cmax,[2],45 nM
same,Papp,[3],< 1.5 ×10⁻⁶ cm/s
Cc1nc2nc(C(=O)NC3CCN(C(C)C)CC3)cn2c(-c2ccc(Cl)cc2Cl)c1CN,Ki,[4],> 10 µM
same,Ki,[5],> 10 µM
CCn1nccc1NC(=O)c1cn2c(-c3ccc(Cl)cc3Cl)c(CN)c(C)nc2n1,clearance,[6],43.2 mL/min/kg
same,Activity,[7],129%
same,half-life,[8],2.1 h
same,Papp,[1],66.9 ×10⁻⁶ cm/s
same,Vdss,[9],3.9 L/kg
same,bioavailability,[10],64%
same,inhibition in vivo at 1 µmol/kg,[11],62%
same,Activity,[12],58%
same,Activity,[13],40%
same,dose excreted,[14],4.4%
same,inhibition in vivo at 3 µmol/kg,[15],52.8%
same,inhibition at 10 µM,[16],31%
same,Activity,[17],93%
Cc1nc2nc(C(=O)N3CCOCC3)cn2c(-c2ccc(Cl)cc2Cl)c1CN,clearance,[6],25.4 mL/min/kg
same,Vdss,[18],1.5 L/kg
same,Cmax,[19],324 nM
same,dose excreted,[20],41%
same,half-life,[8],1.6 h
same,Papp,[1],46.4 ×10⁻⁶ cm/s
same,AUC(0-inf),[21],0.714 µM·h
same,Vdss,[9],1.3 L/kg
same,bioavailability,[10],54%
same,Activity,[12],63%
same,half-life,[22],4.6 h
same,Activity,[13],66%
same,bioavailability,[23],76%
same,dose excreted,[14],56%
same,clearance,[24],7.9 mL/min/kg
Cc1nc2nc(-c3ccccc3)cn2c(-c2ccc(Cl)cc2Cl)c1CN,inhibition at 10 µM,[16],74%
Cc1nc2nc(C(=O)NCCN3CCCCC3)cn2c(-c2ccc(Cl)cc2Cl)c1CN,Ki,[4],> 30 µM
CCOC(=O)c1cn2c(-c3ccc(Cl)cc3Cl)c(CN)c(C)nc2n1,inhibition at 10 µM,[16],23%
